By Ki is commonly meant the dissociation constant of the complex between target and ligand, obtained from inhibition or displacement. Low values mean higher affinity, high ones lower affinity. The term ED50 denotes the dose that gives a 50% effect, or the effect in half of the subjects.

Structures are written as SMILES.

The values below come from ChEMBL document CHEMBL1133607, “Nonpeptide analogues of dynorphin A(1-8): design, synthesis, and pharmacological evaluation of kappa-selective agonists” (J Med Chem, 2000).

The target of test [1] is T1, Delta-type opioid receptor (Rattus norvegicus, UniProt P33533). As to the kind of experiment: Tested for binding affinity by [3H]diprenorphine displacement for Opioid receptor delta 1 are carried on crude membrane fractions obtained from the whole rat brain minus cerebellum. The class given is tissue-based. In outline: (§1)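 Rat whole-brain (minus cerebellum) crude membranes, 1 mg protein/tube, in 50 mM Tris-HCl pH 7.4 with aprotinin, leupeptin and bacitracin. […] U50,488 and DAMGO (300 nM each) saturate κ and µ sites; 1 µM DPDPE defines nonspecific binding. Compounds tested at 10^-11 to 10^-5 M. Ki values are the mean of three experiments in duplicate.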
T1 sequence (P33533 whole entry): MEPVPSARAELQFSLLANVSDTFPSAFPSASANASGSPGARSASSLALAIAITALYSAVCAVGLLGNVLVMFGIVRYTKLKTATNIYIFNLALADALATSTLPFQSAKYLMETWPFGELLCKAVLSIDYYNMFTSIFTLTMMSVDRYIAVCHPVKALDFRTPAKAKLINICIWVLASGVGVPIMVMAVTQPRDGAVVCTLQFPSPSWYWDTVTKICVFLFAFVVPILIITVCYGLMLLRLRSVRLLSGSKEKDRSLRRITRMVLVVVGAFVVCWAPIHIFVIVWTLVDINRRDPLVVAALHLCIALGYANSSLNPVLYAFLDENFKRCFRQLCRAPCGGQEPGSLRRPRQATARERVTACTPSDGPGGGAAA

In test [2] the target is T2, Mu-type opioid receptor (Rattus norvegicus, UniProt P33535). The test is described as follows: Tested for binding affinity by [3H]diprenorphine displacement for Opioid receptor mu 1 was carried on crude membrane fractions obtained from the whole rat brain minus cerebellum.. The class given is tissue-based. An outline of the steps:
(§2)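 Rat whole-brain (minus cerebellum) crude membranes, 1 mg protein/tube, in 50 mM Tris-HCl pH 7.4 with aprotinin, leupeptin and bacitracin. […] U50,488 and DADLE (300 nM each) saturate κ and δ sites; 1 µM DAMGO defines nonspecific binding. Compounds tested at 10^-11 to 10^-5 M. Ki values are the mean of three experiments in duplicate.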

A further test is filed under the species Cavia porcellus. As to the kind of experiment: (§3) Ratio of affinity towards delta to kappa opioid receptor.
Test [3] has as its target T2, Mu-type opioid receptor. As to the kind of experiment: Displacement of [3H]diprenorphine from opioid receptor mu 1 on crude membrane fractions obtained from whole rat brain (minus cerebellum). The class given is tissue-based. In outline:
as §2
A general note: In a radioligand displacement assay an active substance lowers the binding of a labelled ligand.

Test [4] concerns the target Kappa-type opioid receptor (Cavia porcellus, UniProt P41144). As to the kind of experiment: Displacement of [3H]-U-69,593 from Opioid receptor kappa 1 in guinea pig cerebellar.
Test [5] concerns the target Opioid receptors; mu & kappa (UniProt P41145+P35372). As to the kind of experiment: Ratio of affinity towards mu and kappa opioid receptors. It is filed as protein assay.
Test [6] concerns the target T1, Delta-type opioid receptor. The test is described as follows: Displacement of [3H]diprenorphine opioid receptor delta 1 on crude membrane fractions obtained from the whole rat brain (minus cerebellum). The class given is tissue-based. An outline of the steps: as §1
The test system of test [7] is Mus musculus. As to the kind of experiment: Antinociceptive activity by measuring effective dose after 10 mg/kg of nor-BNI administered subcutaneously 10 min before agonist administered in mouse. It is filed as functional. The note with it: sc, route subcutaneous. In outline: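 Male albino Swiss mice (20-25 g) given compound sc in saline with 0.5% CMC (0.1-10 mg/kg) 30 min before testing. nor-BNI 10 mg/kg sc given 10 min before agonist. Acetylcholine-induced abdominal constrictions were counted for 5 min after ip acetylcholine. ED50 is the dose that halves constrictions relative to vehicle.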

The subject of test [8] is Mus musculus. As to the kind of experiment: Effective dose after 10 mg/kg of nor-BNI administered subcutaneously 10 min before agonist administered in mouse rotarod test. To be noted: sc, route subcutaneous. It is filed as functional. An outline of the steps:
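Male albino Swiss mice received nor-BNI 10 mg/kg sc 10 min before agonist (sc, saline/0.5% CMC). 30 min after agonist, mice were placed on an accelerating rotarod with three trials; failure in any trial counted as impaired. ED50 is […].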
In general terms: The rotarod test checks motor coordination on a turning rod.

Test [9] deals with Opioid receptors; delta & kappa (Homo sapiens) (UniProt P41145+P41143). The test is described as §3. It is filed as protein assay.
Opioid receptors; delta & kappa (Homo sapiens), sequence (P41143 whole entry, looked up): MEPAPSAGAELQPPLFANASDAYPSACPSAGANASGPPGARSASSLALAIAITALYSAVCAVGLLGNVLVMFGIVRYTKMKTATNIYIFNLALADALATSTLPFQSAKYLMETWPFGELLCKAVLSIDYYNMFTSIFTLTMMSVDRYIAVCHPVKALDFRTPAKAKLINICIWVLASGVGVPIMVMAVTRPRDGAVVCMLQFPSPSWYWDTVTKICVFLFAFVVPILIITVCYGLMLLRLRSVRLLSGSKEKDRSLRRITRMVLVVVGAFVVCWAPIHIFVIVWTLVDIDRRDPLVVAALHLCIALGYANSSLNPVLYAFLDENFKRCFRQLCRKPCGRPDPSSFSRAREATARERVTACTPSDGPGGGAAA
Opioid receptors; delta & kappa (Homo sapiens), sequence (P41145 whole entry, looked up): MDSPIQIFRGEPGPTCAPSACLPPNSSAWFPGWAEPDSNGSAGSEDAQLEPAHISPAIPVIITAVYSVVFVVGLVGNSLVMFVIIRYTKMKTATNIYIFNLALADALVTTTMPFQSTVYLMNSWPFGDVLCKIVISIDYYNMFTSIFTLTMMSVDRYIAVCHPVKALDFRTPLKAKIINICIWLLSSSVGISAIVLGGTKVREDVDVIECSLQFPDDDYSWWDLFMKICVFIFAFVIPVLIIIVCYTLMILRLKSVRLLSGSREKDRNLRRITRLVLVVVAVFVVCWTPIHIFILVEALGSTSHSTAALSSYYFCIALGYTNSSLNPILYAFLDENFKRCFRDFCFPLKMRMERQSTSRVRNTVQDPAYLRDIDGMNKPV

Kappa-type opioid receptor, sequence (P41144 whole entry): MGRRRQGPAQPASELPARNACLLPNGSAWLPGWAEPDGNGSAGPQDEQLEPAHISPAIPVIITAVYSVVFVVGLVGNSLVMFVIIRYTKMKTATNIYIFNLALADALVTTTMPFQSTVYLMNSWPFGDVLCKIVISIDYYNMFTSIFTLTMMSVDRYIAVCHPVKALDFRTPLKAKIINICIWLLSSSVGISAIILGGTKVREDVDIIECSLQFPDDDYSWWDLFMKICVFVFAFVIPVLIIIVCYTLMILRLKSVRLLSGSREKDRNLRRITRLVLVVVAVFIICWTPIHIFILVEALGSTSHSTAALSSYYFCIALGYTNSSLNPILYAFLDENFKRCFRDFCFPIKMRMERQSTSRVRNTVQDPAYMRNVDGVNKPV
T2 sequence (P33535 whole entry): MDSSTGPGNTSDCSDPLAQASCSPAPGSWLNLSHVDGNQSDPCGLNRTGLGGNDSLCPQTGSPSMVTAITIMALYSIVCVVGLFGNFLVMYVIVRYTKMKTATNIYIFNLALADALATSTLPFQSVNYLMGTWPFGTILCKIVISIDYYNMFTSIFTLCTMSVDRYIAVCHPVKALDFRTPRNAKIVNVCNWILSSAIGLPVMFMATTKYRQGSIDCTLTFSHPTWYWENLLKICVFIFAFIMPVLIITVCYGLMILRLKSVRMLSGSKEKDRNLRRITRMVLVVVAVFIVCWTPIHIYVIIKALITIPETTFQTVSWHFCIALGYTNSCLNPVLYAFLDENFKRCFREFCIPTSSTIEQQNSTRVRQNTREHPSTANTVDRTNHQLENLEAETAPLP
Opioid receptors; mu & kappa, sequence (P35372 whole entry, looked up): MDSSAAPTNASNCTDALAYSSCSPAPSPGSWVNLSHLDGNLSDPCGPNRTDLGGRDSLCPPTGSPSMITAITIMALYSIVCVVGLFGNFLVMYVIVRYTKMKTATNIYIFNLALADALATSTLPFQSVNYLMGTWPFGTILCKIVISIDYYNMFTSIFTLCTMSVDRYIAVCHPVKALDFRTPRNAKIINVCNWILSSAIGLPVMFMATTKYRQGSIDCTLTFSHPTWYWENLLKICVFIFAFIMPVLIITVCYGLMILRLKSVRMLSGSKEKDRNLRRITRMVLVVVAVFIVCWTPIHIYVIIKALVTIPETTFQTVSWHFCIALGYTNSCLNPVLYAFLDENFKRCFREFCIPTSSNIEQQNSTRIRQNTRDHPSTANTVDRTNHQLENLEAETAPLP
Opioid receptors; mu & kappa, sequence (P41145 whole entry, looked up): as the sequence (P41145 whole entry, looked up) above

Regarding `COC(=O)[C@]1(c2ccccc2)C[C@@H]1CN1CC[C@@]2(C)c3cc(O)ccc3CC1[C@@H]2C`, the Ki (in test [1]; on Mu-type opioid receptor [2]) was > 25 µM in each case.

`CCCC(=N)NCCCCNC(=O)C(CC(C)C)NC(=O)CNC(=O)[C@]1(c2ccccc2)CC1CN1CC[C@@]2(C)c3cc(O)ccc3CC1C2C` (some centres not stated): the Selectivity ratio in the test filed under Cavia porcellus came out at 107; in test [5] it was 100. Also, the figures for the Ki (at Mu-type opioid receptor [3]; in [4]; in test [6]) were 6.78 µM, 0.0678 µM and 7.28 µM, respectively.

For `CCC(=N)NCCCCCNC(=O)C(CC(C)C)NC(=O)CNC(=O)[C@]1(c2ccccc2)CC1CN1CC[C@@]2(C)c3cc(O)ccc3CC1C2C` (some centres not stated), the Selectivity ratio in the test listed under Cavia porcellus was determined as 81.6; in test [5], 70.5. Also, the values for the Ki (on Mu-type opioid receptor [3]; in test [4]; in test [6]) were 4.82 µM, 0.0684 µM and 5.58 µM, respectively.

As for `CCCCC(=N)NCCCCCNC(=O)C(CC(C)C)NC(=O)[C@]1(c2ccccc2)CC1CN1CC[C@@]2(C)c3cc(O)ccc3CC1C2C` (some centres not stated), the results for the Selectivity ratio (in the test listed under Cavia porcellus; in test [5]) were 36.6 and 24.3, respectively. Further, the inhibitory constant (Ki) on Mu-type opioid receptor [3] came out at 2.38 µM; in [4], 0.0981 µM; in [6], 3.59 µM.

On to `CCCCC(=N)NCCCCCCNC(=O)C(CC(C)C)NC(=O)CNC(=O)[C@]1(c2ccccc2)CC1CN1CC[C@@]2(C)c3cc(O)ccc3CC1C2C` (some centres not stated), for which the figures for the ED50 with Mus musculus [7] and in the test on Mus musculus [8] were 1.1 mg/kg and 11.9 mg/kg, respectively. Besides, the inhibition constant Ki on Mu-type opioid receptor [3] is 2.15 µM; in test [4] it was 0.0053 µM; in test [6], 2.23 µM.

For the compound `CCCC(=N)NCCCCCCNC(=O)C(CC(C)C)NC(=O)CNC(=O)[C@]1(c2ccccc2)CC1CN1CC[C@@]2(C)c3cc(O)ccc3CC1C2C` (some centres not stated), the Selectivity ratio in the test listed under Cavia porcellus is 158; in test [5] it was 125. The Ki was 2.27 µM on Mu-type opioid receptor [3], 0.0154 µM in test [4] and 2.43 µM in test [6].

As for `CCCCC(=N)NCCCCNC(=O)C(CC(C)C)NC(=O)CNC(=O)[C@]1(c2ccccc2)CC1CN1CC[C@@]2(C)c3cc(O)ccc3CC1C2C` (some centres not stated), the Selectivity ratio in the test listed under Cavia porcellus is 359; in test [5], 325. For the same compound, the figures for the Ki (on Mu-type opioid receptor [3]; in test [4]; in test [6]) were 3.31 µM, 0.0102 µM and 3.66 µM, respectively.

As for `CCCCC(=N)NCCCCCNC(=O)C(CC(C)C)NC(=O)CNC(=O)[C@]1(c2ccccc2)CC1CN1CC[C@@]2(C)c3cc(O)ccc3CC1C2C` (some centres not stated), the median effective dose (ED50) in the test on Mus musculus [7] turned out to be 0.88 mg/kg; in the test on Mus musculus [8], 9.2 mg/kg. The Ki at Mu-type opioid receptor [3] was determined as 2.53 µM; in test [4], 0.0067 µM; in [6], 2.75 µM.

As for `CCCC(=N)NCCCNC(=O)C(CC(C)C)NC(=O)CNC(=O)[C@]1(c2ccccc2)CC1CN1CC[C@@]2(C)c3cc(O)ccc3CC1C2C` (some centres not stated), the Selectivity ratio was found to be 118 in the test listed under Cavia porcellus and 133 in test [5]. Further, the inhibitory constant (Ki) is 10.7 µM at Mu-type opioid receptor [3], 0.0808 µM in test [4] and 9.54 µM in [6].

With `CCCC(=N)NCCCCCNC(=O)C(CC(C)C)NC(=O)CNC(=O)[C@]1(c2ccccc2)CC1CN1CC[C@@]2(C)c3cc(O)ccc3CC1C2C` (some centres not stated), the results for the Selectivity ratio (in the test filed under Cavia porcellus; in test [5]) were 79.8 and 110, respectively. Further, the Ki on Mu-type opioid receptor [3] is 7.19 µM; in [4], 0.0653 µM; in test [6], 5.21 µM.

For `CCCC(=N)NCCCCCCNC(=O)C(CC(C)C)NC(=O)[C@]1(c2ccccc2)CC1CN1CC[C@@]2(C)c3cc(O)ccc3CC1C2C` (some centres not stated), the Selectivity ratio was determined as 28.4 in the test filed under Cavia porcellus and 15.6 in test [5]. Besides, the values for the Ki (at Mu-type opioid receptor [3]; in test [4]; in [6]) were 1.9 µM, 0.122 µM and 3.46 µM, respectively.

Take `CC(C)CC(NC(=O)CNC(=O)[C@]1(c2ccccc2)CC1CN1CC[C@@]2(C)c3cc(O)ccc3CC1C2C)C(=O)NCCCCCCN` (some centres not stated): the Selectivity ratio was 76 in the test filed under Cavia porcellus and 101 in test [5]. Also, the Ki amounted to 8.07 µM at Mu-type opioid receptor [3], 0.0796 µM in [4] and 6.05 µM in test [6].

Consider `CC(C)CC(NC(=O)[C@]1(c2ccccc2)CC1CN1CC[C@@]2(C)c3cc(O)ccc3CC1C2C)C(=O)NCCCCCCN` (some centres not stated), for which the inhibition constant Ki came to 3.08 µM on Mu-type opioid receptor [3], 0.242 µM in [4] and 3.42 µM in test [6]. Moreover, the Ratio in [9] came out at 14.1. In addition, the Selectivity ratio in test [5] is 12.7.
